Measured values as given in ChEMBL document CHEMBL4396897, “Potent 5-Cyano-6-phenyl-pyrimidin-Based Derivatives Targeting DCN1-UBE2M Interaction” (J Med Chem, 2019).
pIC50: −log10 of the molar value. The source made the active and inactive calls. The rule behind the calls is not given here.

Assays:
NCI-H1975 [1] = test: Effect on Cullin3 neddylation in human NCI-H1975 cells transfected with DCN1 siRNA3 by densitometric method; assay type: functional, cell-based
How it was run: (§1)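 H1975 or PC9 cells seeded in 6-well plates for 16-24h, transfected with DCN1 siRNA#3 by lipofection, with or without compound, and collected three days later. Western blot for Cullin3, DCN1, NRF2, HO-1 and NQO1, with densitometry normalized to GAPDH. Three individual experiments, means ± SD.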

PC-9 [2] = test: Induction of apoptosis in human PC9 cells after 48 hrs by Annexin V-FITC/propidium iodide staining based flow cytometry; assay type: functional, cell-based
How it was run: (§2)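 PC9 cells seeded in 6-well plates (1~2×10^6 cells/mL), incubated overnight, then exposed to 0, 2.5, 5 or 10µM compound for 48h. Harvested cells stained with Annexin-V-FITC/PI for 30 min and analysed by flow cytometry. Three individual experiments; means ± SD.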

NCI-H1975 [3] = test: Antiproliferative activity against human NCI-NCI-H1975 by MTT assay; assay type: functional, cell-based; conditions: TDE = time-dependent effect
PC-9 [4] = test: Induction of apoptosis in human PC9 cells assessed as early apoptotic cells at 5 uM after 48 hrs by Annexin V-FITC/propidium iodide staining based flow cytometry (reference value: 1.36%); assay type: functional; how it was run: as §2
A549 [5] = test: Induction of apoptosis in human A549 cells assessed as viable cells at 5 uM after 48 hrs by Annexin V-FITC/propidium iodide staining based flow cytometry (reference value: 92.9%); assay type: functional; conditions: A549, 48 h, read-out: Activity
PC-9 [6] = test: Induction of apoptosis in human PC9 cells assessed as necrotic cells at 10 uM after 48 hrs by Annexin V-FITC/propidium iodide staining based flow cytometry (reference value: 1.34%); assay type: functional; how it was run: as §2
PC-9 [7] = test: Induction of apoptosis in human PC9 cells assessed as necrotic cells at 2.5 uM after 48 hrs by Annexin V-FITC/propidium iodide staining based flow cytometry (reference value: 1.34%); assay type: functional; how it was run: as §2
A549 [8] = test: Induction of apoptosis in human A549 cells assessed as necrotic cells at 5 uM after 48 hrs by Annexin V-FITC/propidium iodide staining based flow cytometry (reference value: 0.88%); assay type: functional
PC-9 [9] = test: Induction of apoptosis in human PC9 cells assessed as viable cells at 2.5 uM after 48 hrs by Annexin V-FITC/propidium iodide staining based flow cytometry (reference value: 95.7%); assay type: functional; conditions: PC-9, 48 h, read-out: Activity; how it was run: as §2
PC-9 [10] = test: Induction of apoptosis in human PC9 cells assessed as early apoptotic cells at 10 uM after 48 hrs by Annexin V-FITC/propidium iodide staining based flow cytometry (reference value: 1.36%); assay type: functional; how it was run: as §2
NCI-H1975 [11] = test: Induction of apoptosis in human NCI-NCI-H1975 cells after 48 hrs by Annexin V-FITC/propidium iodide staining based flow cytometry; assay type: functional, cell-based
A549 [12] = test: Induction of apoptosis in human A549 cells assessed as late apoptotic cells at 2.5 uM after 48 hrs by Annexin V-FITC/propidium iodide staining based flow cytometry (reference value: 2.61%); assay type: functional
PC-9 [13] = test: Effect on Cullin3 neddylation in human PC9 cells transfected with DCN1 siRNA3 by densitometric method; assay type: functional, cell-based; how it was run: as §1
NCI-H1975 [14] = test: Induction of apoptosis in human NCI-NCI-H1975 cells assessed as necrotic cells at 2.5 uM after 48 hrs by Annexin V-FITC/propidium iodide staining based flow cytometry (reference value: 0.94%); assay type: functional
NCI-H1975 [15] = test: Induction of apoptosis in human NCI-NCI-H1975 cells assessed as viable cells at 2.5 uM after 48 hrs by Annexin V-FITC/propidium iodide staining based flow cytometry (reference value: 96.1%); assay type: functional; conditions: NCI-H1975, 48 h, read-out: Activity
PC-9 [16] = test: Induction of apoptosis in human PC9 cells assessed as necrotic cells at 5 uM after 48 hrs by Annexin V-FITC/propidium iodide staining based flow cytometry (reference value: 1.34%); assay type: functional; how it was run: as §2
KYSE-70 cell line = test: Antiproliferative activity against human KYSE-70 after 72 hrs by MTT assay; assay type: functional, cell-based; conditions: KYSE-70, 72 h
How it was run: (§3)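 MTT viability assay: cells seeded at 2~5×10^3 per well, exposed to serial dilutions of compound for 72h, then MTT (5 mg/mL in PBS) added for 4h at 37°C. Formazan dissolved in DMSO and read at 490nm. IC50 reported as mean ± SD of three independent experiments.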

NCI-H1975 [17] = test: Induction of apoptosis in human NCI-NCI-H1975 cells assessed as early apoptotic cells at 10 uM after 48 hrs by Annexin V-FITC/propidium iodide staining based flow cytometry (reference value: 2.47%); assay type: functional
A549 [18] = test: Induction of apoptosis in human A549 cells after 48 hrs by Annexin V-FITC/propidium iodide staining based flow cytometry; assay type: functional, cell-based
GES1 = test: Antiproliferative activity against human GES-1 after 72 hrs by MTT assay; assay type: cell-based; conditions: ges1, 72 h; how it was run: as §3
PC-9 [19] = test: Effect on HO-1 accumulation in human PC9 cells transfected with DCN1 siRNA3 by densitometric method; assay type: functional, cell-based; how it was run: as §1
PC-9 [20] = test: Induction of apoptosis in human PC9 cells assessed as early apoptotic cells at 2.5 uM after 48 hrs by Annexin V-FITC/propidium iodide staining based flow cytometry (reference value: 1.36%); assay type: functional; how it was run: as §2
NCI-H1975 [21] = test: Induction of apoptosis in human NCI-NCI-H1975 cells assessed as late apoptotic cells at 5 uM after 48 hrs by Annexin V-FITC/propidium iodide staining based flow cytometry (reference value: 0.46%); assay type: functional
PC-9 [22] = test: Inhibition of colony formation in human PC9 cells after 7 days by crystal violet staining based microscopic analysis; assay type: functional, cell-based
How it was run: (§4)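 H1975, PC9 and A549 cells seeded at 1×10^3 cells per well and cultured overnight, then given fresh medium with compound at 0, 0.625, 1.25, 2.5, 5 or 10μM for 7 days. Cells fixed, stained with 0.1% crystal violet and imaged by microscopy; dye then dissolved and read on a plate reader. Three experiments; means ± SD.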

PC-9 [23] = test: Induction of apoptosis in human PC9 cells assessed as late apoptotic cells at 5 uM after 48 hrs by Annexin V-FITC/propidium iodide staining based flow cytometry (reference value: 1.57%); assay type: functional
[24] = Aqueous solubility of compound in pH 7.4 PBS sonicated for 30 mins followed by 24 hrs incubation under shaking condition by UV-Vis spectroscopy; assay type: physicochemical; conditions: buffer, pH 7.4, 24 h
How it was run: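 Compound powder added to phosphate buffer (PBS, pH 7.4) until a suspension formed. Sonicated 30 min in a water bath, then shaken 24 h at room temperature to reach equilibrium. Centrifuged, supernatant filtered through a 0.45µm membrane, and filtrate measured by UV spectroscopy against a PBS control.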

NCI-H1975 [25] = test: Effect on HO-1 accumulation in human […] cells transfected with DCN1 siRNA3 by densitometric method; assay type: functional, cell-based; how it was run: as §1
NCI-H1975 [26] = test: Inhibition of colony formation in human […] cells after 7 days by crystal violet staining based microscopic analysis; assay type: functional, cell-based; how it was run: as §4
ECa-109 cell line = test: Antiproliferative activity against human EC109 after 72 hrs by MTT assay; assay type: functional, cell-based; how it was run: as §3
A549 [27] = test: Induction of apoptosis in human A549 cells assessed as late apoptotic cells at 10 uM after 48 hrs by Annexin V-FITC/propidium iodide staining based flow cytometry (reference value: 2.61%); assay type: functional

## C#CCSc1nc(Sc2nccs2)c(C#N)c(-c2ccc(C)cc2)n1
NCI-H1975 [1]
  Activity: inactive
PC-9 [2]
  Activity: Dose-dependent effect
NCI-H1975 [3]
  Activity: Tde
PC-9 [4]
  Activity: 8.15%
A549 [5]
  viability at 5 µM: 52.6%
PC-9 [6]
  Activity: 17.4%
PC-9 [7]
  Activity: 19.9%
A549 [8]
  Activity: 7.02%
PC-9 [9]
  viability at 2.5 µM: 69.3%
PC-9 [10]
  Activity: 1.97%
NCI-H1975 [11]
  Activity: Dose-dependent effect
A549 [12]
  Activity: 10.3%
PC-9 [13]
  Activity: inactive
NCI-H1975 [14]
  Activity: 1.35%
NCI-H1975 [15]
  viability at 2.5 µM: 80%
PC-9 [16]
  Activity: 5.29%
KYSE-70 cell line
  pIC50: 5.37
NCI-H1975 [17]
  Activity: 33.2%
A549 [18]
  Activity: Dose-dependent effect
GES1
  Activity: Non-Toxic
PC-9 [19]
  Activity: inactive
PC-9 [20]
  Activity: 0.64%
NCI-H1975 [21]
  Activity: 29%
PC-9 [22]
  inhibition: Dose-dependent effect
PC-9 [23]
  Activity: 22.7%
[24]
  solubility: Soluble
NCI-H1975 [25]
  Activity: inactive
NCI-H1975 [26]
  inhibition: Dose-dependent effect
ECa-109 cell line
  Activity: Active
A549 [27]
  Activity: 81.1%
